Series [1] has as its system Staphylococcus aureus. In words: Antibacterial activity against methicillin-resistant Staphylococcus aureus ATCC 33592 assessed as bacterial growth inhibition incubated for 18 to 20 hrs by CLSI based broth microdilution assay. The class given is functional. The note with it: time 18-20 hrs. In short, it runs like this: (§1)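 CLSI broth microdilution; compounds and control antibiotics made up at 10 mg mL−1 in DMSO (stock), serially diluted 1:2 across the plate. Inoculum adjusted to 0.5 McFarland, then diluted 1:100 into wells. Plates incubated static at 37 °C for 18–20 h before MIC read.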
Background: Dilution methods test growth across graded concentrations, often in twofold steps.

The subject of series [2] is Enterococcus faecalis. In words: Antibacterial activity against Enterococcus faecalis ATCC 29212 assessed as bacterial growth inhibition incubated for 18 to 20 hrs by CLSI based broth microdilution assay. The class given is functional. The note with it: time 18-20 hrs. In short, it runs like this: as §1
Series [3] deals with Enterococcus faecalis. Description: Antibacterial activity against vancomycin-resistant Enterococcus faecalis ATCC 51575 assessed as bacterial growth inhibition incubated for 18 to 20 hrs by CLSI based broth microdilution assay. Type of series: functional. The note with it: time 18-20 hrs. In short, it runs like this: as §1
Series [4] relates to Staphylococcus aureus. Description: Bactericidal activity against Staphylococcus aureus ATCC 25923 assessed as reduction in colony forming unit incubated for 20 hrs. Type of series: functional. In a few lines: (§2)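 Follows the broth microdilution MIC plate. 4 μL taken from each well without growth, spotted in duplicate on tryptic soy agar and incubated static at 37 °C for 20 h. MBC taken as the concentration giving 99.9% reduction in CFU.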

Series [5] concerns Staphylococcus aureus. In words: Bactericidal activity against methicillin-resistant Staphylococcus aureus USA300 assessed as reduction in colony forming unit incubated for 20 hrs. Type of series: functional. In short, it runs like this:
as §2

Series [6] concerns Enterococcus faecalis. Description: Bactericidal activity against vancomycin-resistant Enterococcus faecalis ATCC 51575 assessed as reduction in colony forming unit incubated for 20 hrs. Type of series: functional. In a few lines: as §2
Series [7] concerns Staphylococcus aureus. Description: Antibacterial activity against methicillin-resistant Staphylococcus aureus USA300 (ARLG 1561) assessed as bacterial growth inhibition incubated for 18 to 20 hrs by CLSI based broth microdilution assay. Type of series: functional. The settings on record: time 18-20 hrs. In short, it runs like this: as §1
Series [8] concerns Staphylococcus aureus. Description: Antibacterial activity against methicillin-resistant Staphylococcus aureus USA300 (ARLG 1567) assessed as bacterial growth inhibition incubated for 18 to 20 hrs by CLSI based broth microdilution assay. The settings on record: time 18-20 hrs. The class given is functional. In a few lines: as §1
Series [9] relates to Staphylococcus aureus. Description: Antibacterial activity against methicillin-resistant Staphylococcus aureus USA300 (ARLG 1568) assessed as bacterial growth inhibition incubated for 18 to 20 hrs by CLSI based broth microdilution assay. The class given is functional. The note with it: time 18-20 hrs. In short, it runs like this:
as §1

The subject of series [10] is Staphylococcus aureus. Description: Antibacterial activity against methicillin-resistant Staphylococcus aureus USA300 (ARLG 1569) assessed as bacterial growth inhibition incubated for 18 to 20 hrs by CLSI based broth microdilution assay. Type of series: functional. The settings on record: time 18-20 hrs. In short, it runs like this:
as §1

The test system of series [11] is Staphylococcus aureus. Description: Antibacterial activity against methicillin-resistant Staphylococcus aureus ST239 (ARLG 1663) assessed as bacterial growth inhibition incubated for 18 to 20 hrs by CLSI based broth microdilution assay. The note with it: time 18-20 hrs. Type of series: functional. In short, it runs like this: as §1
Series [12] deals with Staphylococcus aureus. In words: Antibacterial activity against methicillin-resistant Staphylococcus aureus ST239 (ARLG 1665) assessed as bacterial growth inhibition incubated for 18 to 20 hrs by CLSI based broth microdilution assay. Type of series: functional. The note with it: time 18-20 hrs. In a few lines: as §1
Series [13] concerns Staphylococcus aureus. Description: Antibacterial activity against Staphylococcus aureus ATCC 25923 assessed as bacterial growth inhibition at 16 ug/ml incubated for 18 to 20 hrs by CLSI based broth microdilution assay. The class given is functional, organism-based. The note with it: dose 16.0 µg/ml, time 18-20 hrs. In a few lines: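 Single-concentration screen at 16 μg mL−1 final. Overnight TSB culture was diluted 1:1000 in cation-adjusted MHB and grown to early exponential phase. 1 mL of culture was added to compound in glass tubes and incubated overnight at 37 °C. OD600 was read and normalized to the DMSO control after subtracting medium-only OD.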

Series [14] has as its system Staphylococcus aureus. In words: Bactericidal activity against methicillin-resistant Staphylococcus aureus ATCC 33592 assessed as reduction in colony forming unit at 1 x MIC incubated for 18 to 24 hrs by Time-kill analysis. The class given is functional, organism-based. The note with it: time 18-24 hrs. In short, it runs like this: (§3)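 Log-phase time-kill. Overnight TSB culture diluted 1:1000 and grown to OD600 0.6, then diluted 1 in 10 in TSB (about 2.92 × 10^6 CFU per mL). Exposed at 1× or 4× MIC in triplicate at 37 °C. Samples taken at 0, 2, 4, 8, 12 and 24 h, serially diluted in PBS, plated on TSA in duplicate and counted after 18–20 h.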

Series [15] has as its system Staphylococcus aureus. In words: Bactericidal activity against methicillin-resistant Staphylococcus aureus ATCC 33592 assessed as reduction in colony forming unit at 4 x MIC incubated for 18 to 24 hrs by Time-kill analysis. Type of series: functional, organism-based. The settings on record: time 18-24 hrs. In short, it runs like this:
as §3

Series [16] concerns Staphylococcus aureus. In words: Bactericidal activity against persister methicillin-resistant Staphylococcus aureus ATCC 33592 assessed as reduction in colony forming unit at 1 x MIC incubated for 6 hrs by Time-kill analysis. The class given is functional, organism-based. In a few lines: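 Stationary-phase (persister) time-kill. Overnight TSB culture diluted 1 in 10 in TSB directly (about 2.92 × 10^6 CFU per mL), with no regrowth step. Exposed at 1× or 4× MIC in triplicate at 37 °C. Samples taken at 0, 2, 4 and 6 h, serially diluted in PBS, plated on TSA in duplicate and incubated 18–24 h.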

The subject of series [17] is Staphylococcus aureus. In words: Antibacterial activity against methicillin-resistant Staphylococcus aureus USA300 assessed as fold increase in MIC incubated for 30 days by resistance development based broth microdilution assay. The note with it: time 30 day. Type of series: functional. In short, it runs like this: (§4)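 Multi-step resistance selection over 30 days. MIC determined first. Each day, 5 μL from the turbid well just below the MIC was diluted 1:1000 in CA-MHB and used as inoculum for the next broth microdilution MIC. Resistance defined as a rise of more than four-fold over the starting MIC.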

Series [18] relates to Staphylococcus aureus. Description: Antibacterial activity against methicillin-resistant Staphylococcus aureus ATCC 33592 assessed as fold increase in MIC incubated for 30 days by resistance development based broth microdilution assay. Type of series: functional. The settings on record: time 30 day. In short, it runs like this: as §4
The test system of series [19] is Cell membrane. In words: Induction of cell membrane permeability in Staphylococcus aureus ATCC 25923 at 1 ug/ml incubated for […] by Sytox green based fluorescence method. The settings on record: dose 1.0 µg/ml. In a few lines:
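Exponential-phase cells (OD600 0.2–0.3) washed three times in PBS and resuspended in PBS + 10% TSB. Sytox green added to 5 μM final and equilibrated 15–30 min in the dark. Fluorescence (ex 504/em 522 nm) read for 10 min baseline, then every 3 min for 3 h after addition. Run in triplicate; 1% Triton X-100 as positive control.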

Series [20] deals with Cell membrane. In words: Induction of cell membrane permeability in Staphylococcus aureus ATCC 25923 at 2 to 10 ug/ml by DiOC2 dye based flow cytometry assay. The settings on record: dose 2-10 µg/ml. In short, it runs like this: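 Exponential-phase cells (OD600 0.2–0.3) treated at 2 or 10 μg mL−1; bithionol 4 μg mL−1 as positive control. Washed twice in PBS and resuspended in buffer. To-PRO 3 iodide (red) and DiOC2 (green) added and cells analysed at once by flow cytometry. Permeabilization read as the red/green ratio.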
(In general: A flow cytometer gives signals particle by particle.)

Series [21] concerns Erythrocyte. In words: Cytotoxicity against human RBC at 20 ug/ml incubated for 30 mins by spectrophotometric method. The class given is toxicity, cell-based. The settings on record: 0.5 h, dose 20 µg/ml. In a few lines: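 Hemolysis of 5% human RBCs exposed to compound at 5–20 μg mL−1 for 30 min at 37 °C. Intact cells were pelleted by centrifugation and supernatant absorbance read at 540 nm. Values are percent of 1% Triton X-100 lysis, with DMSO as negative control. Triplicate.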

The subject of series [22] is Enterococcus faecium. In words: Antibacterial activity against vancomycin-resistant Enterococcus faecium ATCC 700221 assessed as bacterial growth inhibition incubated for 18 to 20 hrs by CLSI based broth microdilution assay.

Values after ≈ are worked out from the molar mass of the structure shown. Active and inactive are the calls of the source.

The MIC is the least concentration at which growth counts as inhibited. By MBC is commonly meant the smallest concentration meeting the test's criterion for killing.

`FC(F)(F)c1n[nH]cc1[C@@H]1Nc2ccc(S(F)(F)(F)(F)F)cc2[C@H]2[C@@H]3CC[C@@H](C3)[C@H]21`: the MIC in series [1] amounted to 2 µg/mL (≈ 4.35 µM); in series [2], 4 µg/mL (≈ 8.71 µM); in series [3], 4 µg/mL (≈ 8.71 µM); in series [7], 2 µg/mL (≈ 4.35 µM); in [8], 2 µg/mL (≈ 4.35 µM); in series [9] it was 2 µg/mL (≈ 4.35 µM). For the same compound, the MIC in series [10] was found to be 2 µg/mL (≈ 4.35 µM); in series [11] it was 1 µg/mL (≈ 2.18 µM); in series [12], 2 µg/mL (≈ 4.35 µM); in [22], 2 µg/mL (≈ 4.35 µM). In addition, the MBC in series [4], in series [5] and in [6] was 8 µg/mL (≈ 17.4 µM) each time. Moreover, the outcome in [13], in series [14], in [15], in series [16], in series [19] and in [20] was Active. In addition, the “fold change (FC)” value in series [17] and in [18] was 1 throughout. The Activity entry in [21] is listed as “Non-Toxic”.

The record behind these values is ChEMBL document CHEMBL5107946, “SF5- and SCF3-substituted tetrahydroquinoline compounds as potent bactericidal agents against multidrug-resistant persister Gram-positive bacteria” (RSC Med Chem, 2021).
